We go through 12 compounds from publication PMC9279635 (Acta Pharmaceutica Sinica. B, 2021).

Like-named read-outs stand apart in the source and are kept apart here.

Test [1] addresses T1, DDR2 (Homo sapiens, UniProt Q16832).
T1 sequence (Q16832 22-855): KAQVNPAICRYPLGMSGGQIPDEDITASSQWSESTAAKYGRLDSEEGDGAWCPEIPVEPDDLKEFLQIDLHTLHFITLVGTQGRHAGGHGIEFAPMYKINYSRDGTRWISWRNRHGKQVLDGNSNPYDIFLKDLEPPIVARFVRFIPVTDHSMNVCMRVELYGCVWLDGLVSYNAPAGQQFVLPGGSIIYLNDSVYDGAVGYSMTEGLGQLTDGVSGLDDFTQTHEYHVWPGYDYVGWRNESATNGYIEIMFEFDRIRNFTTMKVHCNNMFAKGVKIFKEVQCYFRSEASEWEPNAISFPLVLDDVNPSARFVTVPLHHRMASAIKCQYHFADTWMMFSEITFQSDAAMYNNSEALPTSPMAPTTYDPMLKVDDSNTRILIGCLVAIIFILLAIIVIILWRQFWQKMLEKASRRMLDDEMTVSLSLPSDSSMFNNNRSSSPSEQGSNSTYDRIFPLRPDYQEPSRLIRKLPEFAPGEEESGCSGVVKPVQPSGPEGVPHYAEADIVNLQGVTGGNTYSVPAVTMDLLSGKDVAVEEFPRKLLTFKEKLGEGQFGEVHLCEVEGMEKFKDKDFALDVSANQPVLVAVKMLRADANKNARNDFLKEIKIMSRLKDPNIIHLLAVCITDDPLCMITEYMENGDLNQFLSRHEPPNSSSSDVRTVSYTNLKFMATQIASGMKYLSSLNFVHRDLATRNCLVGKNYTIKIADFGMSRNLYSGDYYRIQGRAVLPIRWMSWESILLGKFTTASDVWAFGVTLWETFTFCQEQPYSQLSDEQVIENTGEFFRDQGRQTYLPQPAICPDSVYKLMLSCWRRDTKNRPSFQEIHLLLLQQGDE
In words: ELISA kinase assay, DDR2. It is filed as biochemical.

Test [2] has as its target KDR (Homo sapiens, UniProt P35968). In words: ELISA kinase assay, KDR. Type of test: biochemical. Conditions: for inhibition at 0.1 µM: read-out: KDR inhibition @100 nmol/L.
In test [3] the target is DDR1 (Homo sapiens, UniProt Q08345). The test can be described thus: ELISA kinase assay, DDR1. Type of test: biochemical.
Sequence of DDR1 (Q08345 19-913): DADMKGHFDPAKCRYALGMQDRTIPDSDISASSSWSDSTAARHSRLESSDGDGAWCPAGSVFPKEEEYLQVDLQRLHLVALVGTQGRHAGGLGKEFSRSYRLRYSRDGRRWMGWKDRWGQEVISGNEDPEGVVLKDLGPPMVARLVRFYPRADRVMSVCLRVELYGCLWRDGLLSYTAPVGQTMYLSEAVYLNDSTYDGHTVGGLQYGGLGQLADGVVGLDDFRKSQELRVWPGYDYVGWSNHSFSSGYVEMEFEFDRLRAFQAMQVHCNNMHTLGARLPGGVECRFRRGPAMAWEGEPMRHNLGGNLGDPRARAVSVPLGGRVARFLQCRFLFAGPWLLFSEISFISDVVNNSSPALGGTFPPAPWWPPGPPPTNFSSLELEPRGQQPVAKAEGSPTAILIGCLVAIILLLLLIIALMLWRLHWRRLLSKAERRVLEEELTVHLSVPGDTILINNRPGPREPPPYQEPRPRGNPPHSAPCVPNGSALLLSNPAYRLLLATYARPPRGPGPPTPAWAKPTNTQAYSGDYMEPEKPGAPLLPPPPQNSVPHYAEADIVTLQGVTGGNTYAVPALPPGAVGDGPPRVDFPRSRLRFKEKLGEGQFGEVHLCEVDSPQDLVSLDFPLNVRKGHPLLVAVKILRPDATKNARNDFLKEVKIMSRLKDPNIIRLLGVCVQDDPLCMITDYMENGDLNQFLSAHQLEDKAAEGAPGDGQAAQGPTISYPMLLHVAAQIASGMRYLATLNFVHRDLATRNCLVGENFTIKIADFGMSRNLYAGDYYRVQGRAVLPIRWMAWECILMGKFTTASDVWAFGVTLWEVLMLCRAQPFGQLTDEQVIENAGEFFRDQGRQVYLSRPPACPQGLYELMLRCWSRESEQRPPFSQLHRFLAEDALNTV
Test [4] has as its target RET (Homo sapiens, UniProt P07949). The test can be described thus: ELISA kinase assay, RET. Conditions: for inhibition at 0.01 µM: read-out: RET inhibition @10 nmol/L. Type of test: biochemical.
The target of test [5] is T2, Flt-3 (Homo sapiens, UniProt P36888).
T2 sequence (P36888 27-993): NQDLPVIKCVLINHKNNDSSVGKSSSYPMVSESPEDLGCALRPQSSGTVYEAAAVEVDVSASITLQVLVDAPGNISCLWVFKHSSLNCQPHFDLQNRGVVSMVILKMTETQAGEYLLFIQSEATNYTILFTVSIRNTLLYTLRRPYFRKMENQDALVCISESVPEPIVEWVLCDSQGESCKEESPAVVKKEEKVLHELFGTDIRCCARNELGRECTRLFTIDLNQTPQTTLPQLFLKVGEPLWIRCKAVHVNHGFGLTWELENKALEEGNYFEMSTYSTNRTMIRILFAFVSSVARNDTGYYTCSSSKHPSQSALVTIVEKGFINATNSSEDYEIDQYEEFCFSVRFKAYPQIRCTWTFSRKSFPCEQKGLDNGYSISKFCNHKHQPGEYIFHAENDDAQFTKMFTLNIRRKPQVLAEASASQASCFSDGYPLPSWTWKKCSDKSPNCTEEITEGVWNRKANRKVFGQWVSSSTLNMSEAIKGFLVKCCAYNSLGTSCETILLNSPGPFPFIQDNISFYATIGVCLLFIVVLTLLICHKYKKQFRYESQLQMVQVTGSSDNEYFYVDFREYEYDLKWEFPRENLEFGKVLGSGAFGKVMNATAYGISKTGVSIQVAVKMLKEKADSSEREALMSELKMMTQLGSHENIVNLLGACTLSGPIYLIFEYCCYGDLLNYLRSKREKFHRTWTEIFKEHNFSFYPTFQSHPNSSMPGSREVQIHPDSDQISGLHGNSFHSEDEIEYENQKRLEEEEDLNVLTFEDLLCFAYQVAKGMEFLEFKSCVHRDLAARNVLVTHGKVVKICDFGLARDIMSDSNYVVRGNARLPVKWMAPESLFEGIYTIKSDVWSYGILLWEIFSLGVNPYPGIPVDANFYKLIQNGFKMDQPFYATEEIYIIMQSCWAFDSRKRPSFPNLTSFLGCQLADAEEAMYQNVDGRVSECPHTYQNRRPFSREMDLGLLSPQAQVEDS
The test can be described thus: ELISA kinase assay, Flt-3. It is filed as biochemical. Conditions: for inhibition at 0.01 µM: read-out: Flt-3 inhibition @10 nmol/L; for inhibition at 0.1 µM: read-out: Flt-3 inhibition@100 nmol/L.

The test system of test [6] is bleomycin-induced pulmonary fibrosis. In words: BLM induced mouse lung fibrosis. It is filed as in vivo, mice (C57BL/6). The method, boiled down:
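Bleomycin (1.7 U/kg) or saline is given intratracheally to mice. After 7 days, test compound is dosed once daily for 21 days (n = 6–9/group). Body weight is tracked over the period. On day 21, lung sections are stained with H&E, F4/80, Masson and COL-1, and H&E and Masson sections are scored. Data are mean ± SEM, analysed by one-way ANOVA with Fisher's LSD.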

In test [7] the target is ABL (Homo sapiens, UniProt P00519). In words: Kinase selectivity test, ABL. To be noted: 10 nmol/L. It is filed as biochemical.
Sequence of ABL (P00519 whole entry): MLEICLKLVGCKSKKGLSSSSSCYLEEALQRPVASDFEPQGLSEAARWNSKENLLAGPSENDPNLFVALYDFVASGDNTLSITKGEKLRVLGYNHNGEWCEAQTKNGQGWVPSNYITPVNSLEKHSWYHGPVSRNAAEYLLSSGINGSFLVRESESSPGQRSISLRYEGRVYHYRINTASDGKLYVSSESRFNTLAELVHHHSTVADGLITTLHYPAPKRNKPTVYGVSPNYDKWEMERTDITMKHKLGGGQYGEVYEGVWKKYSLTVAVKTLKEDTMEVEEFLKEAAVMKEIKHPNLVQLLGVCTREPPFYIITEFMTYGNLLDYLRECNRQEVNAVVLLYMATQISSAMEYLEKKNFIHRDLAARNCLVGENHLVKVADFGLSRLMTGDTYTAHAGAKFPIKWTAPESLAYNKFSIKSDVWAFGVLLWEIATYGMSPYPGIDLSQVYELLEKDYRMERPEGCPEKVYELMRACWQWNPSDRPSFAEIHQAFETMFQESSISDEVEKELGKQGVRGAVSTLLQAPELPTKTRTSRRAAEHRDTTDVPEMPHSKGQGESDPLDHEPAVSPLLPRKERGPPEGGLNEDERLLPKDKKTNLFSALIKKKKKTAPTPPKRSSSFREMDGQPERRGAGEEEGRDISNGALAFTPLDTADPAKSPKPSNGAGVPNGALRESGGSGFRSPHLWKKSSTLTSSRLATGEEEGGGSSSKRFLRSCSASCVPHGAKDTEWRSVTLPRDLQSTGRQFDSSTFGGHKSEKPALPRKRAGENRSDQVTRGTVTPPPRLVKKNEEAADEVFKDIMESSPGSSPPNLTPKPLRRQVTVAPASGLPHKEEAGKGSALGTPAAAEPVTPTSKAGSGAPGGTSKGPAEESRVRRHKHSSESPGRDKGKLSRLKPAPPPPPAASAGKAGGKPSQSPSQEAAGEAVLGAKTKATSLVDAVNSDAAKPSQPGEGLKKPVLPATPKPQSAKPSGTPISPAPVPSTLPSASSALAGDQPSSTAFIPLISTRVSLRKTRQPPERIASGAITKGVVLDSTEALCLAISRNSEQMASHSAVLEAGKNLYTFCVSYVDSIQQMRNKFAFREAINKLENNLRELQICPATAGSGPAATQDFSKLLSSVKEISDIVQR
Test [8] deals with DDR2 phosphorylation in MRC-5. In words: DDR2 phosphorylation in TGF-β stimulated MRC-5. Conditions: 1 μmol/L, MRC-5, 24 h TGF-β stimulation. It is filed as cell-based. In short, it runs like this: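 Confluent MRC-5 fibroblasts are stimulated with TGF-β (5 ng/mL) and treated with a range of test compound concentrations for 24 h. Western blots are probed for phospho-DDR2, fibronectin, α-SMA, with GAPDH as loading control.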

[9] abbreviates: DDR2 IC50, two separate experiments.

Sequence of RET (P07949 29-1114): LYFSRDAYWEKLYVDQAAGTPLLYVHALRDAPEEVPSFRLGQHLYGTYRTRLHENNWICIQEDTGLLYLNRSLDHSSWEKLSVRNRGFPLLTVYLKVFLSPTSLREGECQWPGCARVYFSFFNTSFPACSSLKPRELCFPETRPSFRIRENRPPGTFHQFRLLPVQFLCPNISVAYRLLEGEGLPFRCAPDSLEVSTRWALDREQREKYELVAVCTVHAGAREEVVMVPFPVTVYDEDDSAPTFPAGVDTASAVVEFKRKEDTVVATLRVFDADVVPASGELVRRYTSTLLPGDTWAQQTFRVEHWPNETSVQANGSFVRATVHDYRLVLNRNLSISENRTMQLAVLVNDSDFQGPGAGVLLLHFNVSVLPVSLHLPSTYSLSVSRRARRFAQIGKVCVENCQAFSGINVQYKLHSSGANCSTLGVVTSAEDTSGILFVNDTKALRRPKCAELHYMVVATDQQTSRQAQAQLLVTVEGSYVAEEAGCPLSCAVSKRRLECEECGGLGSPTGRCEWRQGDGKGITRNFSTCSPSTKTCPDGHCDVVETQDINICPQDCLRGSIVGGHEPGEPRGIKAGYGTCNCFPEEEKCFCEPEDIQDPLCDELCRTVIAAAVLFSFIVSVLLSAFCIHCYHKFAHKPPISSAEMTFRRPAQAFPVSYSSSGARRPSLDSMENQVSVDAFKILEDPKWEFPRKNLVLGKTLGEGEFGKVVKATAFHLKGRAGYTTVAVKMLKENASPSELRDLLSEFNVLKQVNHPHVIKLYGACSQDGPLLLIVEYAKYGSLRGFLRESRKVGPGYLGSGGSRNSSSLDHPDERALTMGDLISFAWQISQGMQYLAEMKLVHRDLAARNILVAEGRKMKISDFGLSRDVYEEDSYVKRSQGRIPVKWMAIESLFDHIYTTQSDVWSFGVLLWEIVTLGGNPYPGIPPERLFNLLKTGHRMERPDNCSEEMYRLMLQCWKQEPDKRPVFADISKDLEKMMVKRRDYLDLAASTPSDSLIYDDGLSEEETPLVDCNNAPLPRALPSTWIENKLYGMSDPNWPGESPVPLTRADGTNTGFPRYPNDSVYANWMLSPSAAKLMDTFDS
Sequence of KDR (P35968 20-1356): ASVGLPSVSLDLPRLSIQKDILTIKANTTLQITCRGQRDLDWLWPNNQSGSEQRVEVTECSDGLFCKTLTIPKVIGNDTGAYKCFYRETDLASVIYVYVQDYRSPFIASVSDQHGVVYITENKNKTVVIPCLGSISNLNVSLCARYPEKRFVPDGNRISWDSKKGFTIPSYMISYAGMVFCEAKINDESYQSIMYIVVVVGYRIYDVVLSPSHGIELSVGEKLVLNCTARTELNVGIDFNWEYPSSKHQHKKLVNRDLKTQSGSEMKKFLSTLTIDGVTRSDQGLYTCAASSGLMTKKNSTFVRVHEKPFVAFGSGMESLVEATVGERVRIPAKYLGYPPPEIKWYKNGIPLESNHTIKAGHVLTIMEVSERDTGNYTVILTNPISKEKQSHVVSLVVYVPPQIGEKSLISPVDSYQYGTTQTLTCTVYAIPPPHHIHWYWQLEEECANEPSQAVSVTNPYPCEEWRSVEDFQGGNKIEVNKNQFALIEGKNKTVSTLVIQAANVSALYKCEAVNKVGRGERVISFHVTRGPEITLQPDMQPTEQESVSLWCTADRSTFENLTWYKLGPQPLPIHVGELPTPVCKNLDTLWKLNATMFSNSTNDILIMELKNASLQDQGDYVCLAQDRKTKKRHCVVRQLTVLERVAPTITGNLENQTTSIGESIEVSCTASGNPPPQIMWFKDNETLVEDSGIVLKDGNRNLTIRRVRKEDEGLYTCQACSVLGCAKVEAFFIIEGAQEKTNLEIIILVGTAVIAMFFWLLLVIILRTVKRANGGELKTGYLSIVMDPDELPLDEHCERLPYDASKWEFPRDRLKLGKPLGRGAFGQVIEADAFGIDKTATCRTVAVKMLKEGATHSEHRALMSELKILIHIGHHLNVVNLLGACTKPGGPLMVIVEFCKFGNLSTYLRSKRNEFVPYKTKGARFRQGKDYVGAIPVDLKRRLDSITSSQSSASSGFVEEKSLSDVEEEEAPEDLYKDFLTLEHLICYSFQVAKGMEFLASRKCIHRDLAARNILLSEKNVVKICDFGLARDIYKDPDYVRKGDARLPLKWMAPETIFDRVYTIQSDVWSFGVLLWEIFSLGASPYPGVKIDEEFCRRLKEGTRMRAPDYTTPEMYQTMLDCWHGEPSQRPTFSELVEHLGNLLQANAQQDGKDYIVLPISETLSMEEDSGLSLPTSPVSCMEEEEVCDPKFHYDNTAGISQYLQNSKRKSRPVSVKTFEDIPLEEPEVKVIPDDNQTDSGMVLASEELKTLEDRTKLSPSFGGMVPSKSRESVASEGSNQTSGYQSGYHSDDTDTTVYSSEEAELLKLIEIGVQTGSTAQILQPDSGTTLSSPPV

Take `Cc1ccc(C(C)NC(=O)c2cccc(C(F)(F)F)c2)cc1-c1ccc2nc(Nc3cnn(C4CC4)c3)ncc2c1` (stereo not drawn) [Compound 43, N-(1-(3-(2-((1-Cyclopropyl-1H-pyrazol-4-yl)amino)quinazolin-6-yl)-4-methylphenyl)ethyl)-3-(trifluoromethyl)benzamide]: the IC50 in test [1] (setting [9]) came to 4.3 ± 1 nM. Also, the inhibition at 0.1 µM in test [2] is 26.9%.

Take `Cc1ccc(C(=O)NCc2cccc(C(F)(F)F)c2)cc1-c1ccc2nc(Nc3cnn(C)c3)ncc2c1` [Compound 38, 4-Methyl-3-(2-((1-methyl-1H-pyrazol-4-yl)amino)quinazolin-6-yl)-N-(3-(trifluoromethyl)benzyl)benzamide]: the inhibition at 0.1 µM in test [2] is 94%.

For `Cc1ccc(C(=O)Nc2cccc(C(F)(F)F)c2)cc1-c1ccc2cn[nH]c2c1` [Compound 7, 3-(1H-Indazol-6-yl)-4-methyl-N-(3-(trifluoromethyl)phenyl)benzamide], in test [3], the concentration for half-maximal inhibition (IC50) was determined as 9.74 nM.

For the compound `Cc1ccc(NC(=O)C(C)c2cccc(C(F)(F)F)c2)cc1-c1ccc2nc(Nc3cnn(C)c3)ncc2c1` (stereo not drawn) [Compound 39, N-(4-Methyl-3-(2-((1-methyl-1H-pyrazol-4-yl)amino)quinazolin-6-yl)phenyl)-2-(3-(trifluoromethyl)phenyl)propanamide], in test [2], the inhibition at 0.1 µM was determined as 70.2%.

Turning to `Cc1ccc(NC(=O)Nc2cccc(C(F)(F)F)c2)cc1-c1ccc2nc(Nc3cnn(C)c3)ncc2c1` [Compound 37, 1-(4-Methyl-3-(2-((1-methyl-1H-pyrazol-4-yl)amino)quinazolin-6-yl)phenyl)-3-(3-(trifluoromethyl)phenyl)urea], the inhibition at 0.1 µM in test [2] came out at 89.3%.

Regarding `Cc1ccc(C(=O)Nc2cc(CN3CCN(C(C)C)CC3)cc(C(F)(F)F)c2)cc1-c1ccc2nc(Nc3cnn(C)c3)ncc2c1` [Compound 26, N-(3-((4-Isopropylpiperazin-1-yl)methyl)-5-(trifluoromethyl)phenyl)-4-methyl-3-(2-((1-methyl-1H-pyrazol-4-yl)amino)quinazolin-6-yl)benzamide], 2.2 ± 0.3 nM corresponded to half-maximal inhibition in test [1] (setting [9]) (IC50). Also, the inhibition at 0.01 µM in test [4] was found to be 92.7%; in test [5], 90.1%.

With `COC(=O)c1ccc2c(c1)NC(=O)/C2=C(\Nc1ccc(N(C)C(=O)CN2CCN(C)CC2)cc1)c1ccccc1` [nintedanib], in test [6] (60 mg/kg once daily), the “weight of mice at the end of the treatment” value came to 24.54 ± 2.09 g. Also, the weight recovery ratio in test [6] (BLM mice, 60 mg/kg) is 12.93%. This compound showed a Masson score in test [6] (BLM mice, 60 mg/kg, vehicle 2.67 ± 0.57, scale 1–4) of 1.89 ± 0.55.

In test [3], `O=C(Nc1cccc(C(F)(F)F)c1)c1ccc(C2CC2)c(-c2ccc3nc(Nc4cnn(C5CC5)c4)ncc3c2)c1` [Compound 36, 4-Cyclopropyl-3-(2-((1-cyclopropyl-1H-pyrazol-4-yl)amino)quinazolin-6-yl)-N-(3-(trifluoromethyl)phenyl)benzamide] came in with a concentration for half-maximal inhibition (IC50) of 16 nM. Also, the inhibition at 0.1 µM in test [5] turned out to be 0%; in test [2], 100%. The KDR inhibition ratio entry in test [2] (10 nmol/L) is recorded as “over 50%”. Besides, in test [7], the ABL inhibition ratio result is recorded as “over 50%”. Also, in test [8], the “inhibition of DDR2 phosphorylation” value is listed as “high inhibitory activity”.

In test [1] (setting [9]), `Cc1ccc(C(=O)Nc2cc(CN3CCN(C4CCCC4)CC3)cc(C(F)(F)F)c2)cc1-c1ccc2nc(Nc3cnn(C)c3)ncc2c1` [Compound 27, N-(3-((4-Cyclopentylpiperazin-1-yl)methyl)-5-(trifluoromethyl)phenyl)-4-methyl-3-(2-((1-methyl-1H-pyrazol-4-yl)amino)quinazolin-6-yl)benzamide] returned an IC50 of 3.1 ± 1 nM. For the same compound, the inhibition at 0.01 µM is 92.8% in test [4] and 94.4% in test [5].

For the compound “N-(3-((3,5-Dimethylpiperazin-1-yl)methyl)-5-(trifluoromethyl)phenyl)-4-methyl-3-(2-((1-methyl-1H-pyrazol-4-yl)amino)quinazolin-6-yl)benzamide [Compound 29]”, in test [1] (read-out: DDR2 IC50, two separate experiments), the IC50 came out at 2.7 ± 0.2 nM. Moreover, the “RET inhibition @10 nmol/L” value in test [4] (10 nmol/L) worked out at 91.6%. In addition, in test [5] (10 nmol/L), the “Flt-3 inhibition @10 nmol/L” value was 93.8%.

Consider `Cc1ccc(C(=O)Nc2cccc(C(F)(F)F)c2)cc1-c1ccc2nc(Nc3cnn(C4CC4)c3)ncc2c1` [Compound 24, 3-(2-((1-Cyclopropyl-1H-pyrazol-4-yl)amino)quinazolin-6-yl)-4-methyl-N-(3-(trifluoromethyl)phenyl)benzamide], for which the IC50 in test [1] (setting [9]) worked out at 2.8 ± 0.5 nM; in test [3], 13.8 nM. Also, the “inhibition of DDR2 phosphorylation” value in test [8] is “high inhibitory activity”.

In test [1] (setting [9]), `COc1ccc(C(=O)Nc2cccc(C(F)(F)F)c2)cc1-c1ccc2nc(Nc3cnn(C)c3)ncc2c1` [Compound 33, 4-Methoxy-3-(2-((1-methyl-1H-pyrazol-4-yl)amino)quinazolin-6-yl)-N-(3-(trifluoromethyl)phenyl)benzamide] had an IC50 of 2.3 ± 0.5 nM. The inhibition at 0.1 µM in test [4] (read-out: RET inhibition @100 nmol/L) was 41.3%; in test [5] it was 59.7%.
